Experimental data as given in ChEMBL document CHEMBL4732237, “Discovery of 4-alkoxy-2-aryl-6,7-dimethoxyquinolines as a new class of topoisomerase I inhibitors endowed with potent in vitro anticancer activity” (2021).

What was measured:
Type in all cases: functional
Settings in all cases: read-out: GI
SR = assay: Growth inhibition of human SR cells at 10 uM incubated for 48 hrs by sulforhodamine B assay relative to control
Method in brief: (§1)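 NCI one-dose screen. Cells grown in RPMI 1640 with 5% FBS and 2 mM L-glutamine, plated and incubated 24 h at 37 °C, 5% CO2. DMSO-dissolved drug added, then 48 h further incubation. Adherent cells fixed with cold TCA, suspension cells fixed after settling. Stained with 0.4% SRB, absorbance read at 515 nm. Reported as percent growth relative to no-drug control and time-zero cell number.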

EKVX = assay: Growth inhibition of human EKVX cells at 10 uM incubated for 48 hrs by sulforhodamine B assay relative to control
Method in brief: (§2)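 NCI-60 single-dose screen. Cells were grown in RPMI 1640 with 5% FBS and 2 mM L-glutamine and plated 24 h before drug addition. Compound was added at one concentration in DMSO-derived medium and incubated for 48 h at 37 °C in 5% CO2. Read-out was SRB protein stain at 515 nm. Result is percent growth versus the no-drug control and the time-zero cell count; values below 0 indicate lethality.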

NCI-H460 = assay: Growth inhibition of human NCI-H460 cells at 10 uM incubated for 48 hrs by sulforhodamine B assay relative to control; method in brief: as §1
KM12 = assay: Growth inhibition of human KM12 cells at 10 uM incubated for 48 hrs by sulforhodamine B assay relative to control; method in brief: as §2
SW-620 = assay: Growth inhibition of human SW-620 cells at 10 uM incubated for 48 hrs by sulforhodamine B assay relative to control
Method in brief: (§3)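 NCI one-dose screen across a 59-line panel. Cells were grown in RPMI 1640 with 5% FBS and 2 mM L-glutamine, plated and pre-incubated 24 h, then exposed to drug for 48 h at 37 °C, 5% CO2. Adherent cells were fixed with cold TCA (10% final), stained with 0.4% SRB in 1% acetic acid and read at 515 nm. Result is percent growth relative to no-drug control and time-zero cell count.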

SF-539 = assay: Growth inhibition of human SF-539 cells at 10 uM incubated for 48 hrs by sulforhodamine B assay relative to control; method in brief: as §1
U-251 = assay: Growth inhibition of human U-251 cells at 10 uM incubated for 48 hrs by sulforhodamine B assay relative to control; method in brief: as §3
SK-MEL-5 = assay: Growth inhibition of human SK-MEL-5 cells at 10 uM incubated for 48 hrs by sulforhodamine B assay relative to control; method in brief: as §1
UACC-257 = assay: Growth inhibition of human UACC-257 cells at 10 uM incubated for 48 hrs by sulforhodamine B assay relative to control; method in brief: as §3
OVCAR-8 = assay: Growth inhibition of human OVCAR-8 cells at 10 uM incubated for 48 hrs by sulforhodamine B assay relative to control; method in brief: as §1
RXF 393 = assay: Growth inhibition of human RXF 393 cells at 10 uM incubated for 48 hrs by sulforhodamine B assay relative to control; method in brief: as §1
TK-10 = assay: Growth inhibition of human TK-10 cells at 10 uM incubated for 48 hrs by sulforhodamine B assay relative to control; method in brief: as §3
MDA-MB-468 = assay: Growth inhibition of human MDA-MB-468 cells at 10 uM incubated for 48 hrs by sulforhodamine B assay relative to control; method in brief: as §2

SMILES | inhibition of growth at 10 µM (SR) | inhibition of growth at 10 µM (EKVX) | inhibition of growth at 10 µM (NCI-H460) | inhibition of growth at 10 µM (KM12) | inhibition of growth at 10 µM (SW-620) | inhibition of growth at 10 µM (SF-539) | inhibition of growth at 10 µM (U-251) | inhibition of growth at 10 µM (SK-MEL-5) | inhibition of growth at 10 µM (UACC-257) | inhibition of growth at 10 µM (OVCAR-8) | inhibition of growth at 10 µM (RXF 393) | inhibition of growth at 10 µM (TK-10) | inhibition of growth at 10 µM (MDA-MB-468)
COc1cc2nc(-c3ccc(Cl)cc3)cc(OCCN3CCOCC3)c2cc1OC | 3% | 3% | 3% | 3% | 3% | 3% | 3% | 3% | 3% | 3% | 3% | 3% | 3%
COc1cc2nc(-c3ccc(C(F)(F)F)cc3)cc(OCCN3CCOCC3)c2cc1OC | 13% | 13% | 13% | 13% | 13% | 13% | 13% | 13% | 13% | 13% | 13% | 13% | 13%
COc1cc2nc(-c3ccsc3)cc(OCCCN3CCC(O)CC3)c2cc1OC | 32% | 32% | 32% | 32% | 32% | 32% | 32% | 32% | 32% | 32% | 32% | 32% | 32%
COc1cc2nc(-c3ccc(C(F)(F)F)cc3)cc(OCCN3CCC(O)CC3)c2cc1OC | 13% | 13% | 13% | 13% | 13% | 13% | 13% | 13% | 13% | 13% | 13% | 13% | 13%
COc1cc2nc(-c3ccco3)cc(OCCCN3CCC(O)CC3)c2cc1OC | 46% | 46% | 46% | 46% | 46% | 46% | 46% | 46% | 46% | 46% | 46% | 46% | 46%
COc1cc2nc(-c3ccc(C(F)(F)F)cc3)cc(OCCN3CCCCC3)c2cc1OC | 13% | 13% | 13% | 13% | 13% | 13% | 13% | 13% | 13% | 13% | 13% | 13% | 13%
COc1cc2nc(-c3ccc(Cl)cc3)cc(OCCN3CCC(O)CC3)c2cc1OC | 3% | 3% | 3% | 3% | 3% | 3% | 3% | 3% | 3% | 3% | 3% | 3% | 3%
COc1cc2nc(-c3cccs3)cc(OCCCN3CCC(O)CC3)c2cc1OC | 20% | 20% | 20% | 20% | 20% | 20% | 20% | 20% | 20% | 20% | 20% | 20% | 20%
COc1cc2nc(-c3ccc(C(F)(F)F)cc3)cc(OCCN3CCCC3)c2cc1OC | 13% | 13% | 13% | 13% | 13% | 13% | 13% | 13% | 13% | 13% | 13% | 13% | 13%
COc1cc2nc(-c3ccc(Cl)cc3)cc(OCCN3CCCC3)c2cc1OC | 3% | 3% | 3% | 3% | 3% | 3% | 3% | 3% | 3% | 3% | 3% | 3% | 3%
COc1cc2nc(-c3ccc(Cl)cc3)cc(OCCN3CCCCC3)c2cc1OC | 3% | 3% | 3% | 3% | 3% | 3% | 3% | 3% | 3% | 3% | 3% | 3% | 3%
